# bIAP inhibitor: bovine intestinal alkaline phosphatase inhibitors, primary screen, selectivity assay for TNAP inhibitor project, biochemical, bovine IAP, CDP-star luminescence; alkaline phosphatase, intestinal [Bos taurus]; purified bovine IAP, 30 min; inhibition, % at 20 µM; 190,000 tested, under 10 active;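 active means over 50% inhibition of intestinal alkaline phosphatase at 20 µM in the single-dose screen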
#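 Incubation: 30 min reaction at room temperature / Material: purified bovine intestinal alkaline phosphatase (IAP) enzyme / Input: enzyme at 1/65,000,000 dilution / Dosing: 20 µM single dose / Signal: CDP-star luminescence signal / Reagent: CDP-star chemiluminescent phosphatase substrate, 30 µM final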
# hIAP block: human IAP inhibitors, primary screen, biochemical, luminescence, uHTS. 330,000 tested, 0.12% active. purified IAP, CDP-Star luminescence, 30 min. inhibition, % at 10 µM. Intestinal-type alkaline phosphatase (Homo sapiens), P09923;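 active means inhibition reaching a set limit with compound at 10 µM in the primary screen, cut at about 35% in these data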;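 further: plate controls were DMSO wells with enzyme for no effect and no-enzyme buffer wells for full effect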
# Target sequence (P09923 whole entry, looked up): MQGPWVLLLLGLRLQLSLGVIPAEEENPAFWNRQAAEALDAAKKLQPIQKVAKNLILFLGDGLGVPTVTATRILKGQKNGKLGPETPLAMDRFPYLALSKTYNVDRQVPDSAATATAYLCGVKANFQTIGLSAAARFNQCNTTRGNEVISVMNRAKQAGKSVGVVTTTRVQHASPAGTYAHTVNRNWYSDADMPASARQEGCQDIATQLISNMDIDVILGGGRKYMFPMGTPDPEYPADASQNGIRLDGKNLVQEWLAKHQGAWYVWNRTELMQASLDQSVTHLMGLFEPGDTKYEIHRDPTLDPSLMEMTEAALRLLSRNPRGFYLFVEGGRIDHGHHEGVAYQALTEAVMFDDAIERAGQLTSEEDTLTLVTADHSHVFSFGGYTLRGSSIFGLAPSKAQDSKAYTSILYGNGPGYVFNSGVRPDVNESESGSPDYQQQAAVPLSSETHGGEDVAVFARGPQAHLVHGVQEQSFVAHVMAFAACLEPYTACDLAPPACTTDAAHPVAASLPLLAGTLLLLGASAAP
# mIAP inh: inhibitors of mouse IAP, primary screen, biochemical, luminescence, uHTS. intestinal alkaline phosphatase [Mus musculus]. purified mouse IAP, CDP-Star luminescence, 30 min. inhibition, % at 10 µM. 330,000 tested, 0.2% active. AID 2806, 2010;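 active means inhibition of at least 40% at 10 µM in the primary screen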;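 further: plate controls were DMSO with enzyme for no effect and no enzyme wells for full effect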
# hIAP activ: human IAP activators, primary screen, biochemical, luminescence, uHTS; purified human IAP, CDP-Star luminescence, 30 min; active compounds read high; 1 = vehicle-only enzyme, 0 = enzyme-free background; 330,000 tested, 0.16% active; AID 2524, 2010; activation factor at 10 µM; Intestinal-type alkaline phosphatase (Homo sapiens), P09923;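 active means activation factor of the enzyme at least 2-fold when tested at 20 µM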
# bIAP activator: bovine intestinal alkaline phosphatase activators, primary screen, biochemical, bovine IAP, CDP-star luminescence; alkaline phosphatase, intestinal [Bos taurus]; purified bovine IAP, 30 min; active compounds read high; fold of DMSO-control signal, blank-subtracted; activation factor at 20 µM; 200,000 tested, 0.17% active;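 active means activation factor of 2 or more at 20 µM, a signal rise over negative controls twice the positive control's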
# mIAP act: activators of mouse IAP, primary screen, biochemical, luminescence, uHTS. muIAP, CDP-Star luminescence, 30 min; active compounds read high; 1 = vehicle-only enzyme signal, 0 = enzyme-free wells. activation factor at 10 µM. AID 2805, 2010. intestinal alkaline phosphatase [Mus musculus]. 330,000 tested, 0.24% active;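 active means activation factor of at least 2 at 20 µM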
#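 Assay system: mouse IAP enzyme / Compound: DMSO-dissolved test compounds / Timing: 30 min, room temperature / Measured by: luminescence from enzymatic CDP-Star hydrolysis / Control set: DMSO-only wells, enzyme-free buffer wells as negative control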
# The depositor's hits bear a star; nt = not tested or not shown. Only some compounds are listed: those with a hit (about 0.79% of all), similar ones and a draw of the others.
SMILES,bIAP inhibitor,hIAP block,mIAP inh,hIAP activ,bIAP activator,mIAP act
COc1cc(CNCc2ccccn2)ccc1OCc1ccc(Cl)cc1Cl,-174.3,-58.7,-25.2,1.59,2.7*,1.25
CCn1cc(/C=N\NC(=O)c2ccc3c(c2)c(C)c(C)n3Cc2ccccc2)c(C)n1,-324.9,7.5,-73.2,0.925,4.2*,1.73
COc1ccc(S(=O)(=O)N2CCC(C(=O)Nc3cccc(Cl)c3)CC2)cc1OC,0.9,-10.7,-176.0,1.11,1,2.76*
CC(C)NC(=O)N(C)C[C@H]1Oc2c(cccc2N(C)C)C(=O)N([C@H](C)CO)C[C@@H]1C,nt,-6.2,-4.7,1.06,nt,1.05
O=C(Nc1ccc(F)cc1)Nc1csc2ccccc12,nt,-23.9,-131.8,1.24,nt,2.32*
Cc1ccc(CSCc2nc3ccccc3[nH]2)cc1,-130.6,nt,nt,nt,2.3*,nt
Cn1c(/C=N/Nc2nc3ccccc3[nH]2)nc2ccccc21,14.3,-15.8,41.8*,1.16,0.9,0.582
Cn1c(=O)n(C)c2cc([N+](=O)[O-])c(N3CCN(CCO)CC3)cc21,9.5,0.1,8.8,0.999,0.9,0.912
COc1ccc(CNS(=O)(=O)CCNC(=O)c2ccc3c(c2)OCO3)cc1,nt,-8.4,-4.8,1.08,nt,1.05
CC(NC(=S)Nc1cccc(C(F)(F)F)c1)C(C)(C)C (stereo unspecified),15.3,-16.7,-266.5,1.17,0.8,3.67*
CN1C(=O)CSc2ccc(NC(=O)NCc3ccccc3)cc21,3.0,-10.5,-34.0,1.1,1,1.34
COc1ccc(NC(=O)NNS(=O)(=O)c2ccc(OC)c(OC)c2)c(OC)c1,nt,12.1,4.5,0.879,nt,0.955
COC(=O)c1ccc(NC(=S)NC2CCc3ccccc32)cc1 (stereo unspecified),-1.2,-4.0,-189.9,1.04,1,2.9*
O=c1cc(-c2ccc(O)cc2)oc2c(C3OCC(O)C(O)C3O)c(O)c(C3OC(CO)C(O)C(O)C3O)c(O)c12 (stereo unspecified),nt,-1.3,42.8*,1.01,nt,0.572
CSc1ccccc1NC(=O)Nc1cccc(Cl)c1,6.2,8.8,-112.6,0.912,0.9,2.13*
CC(=O)NC(NC(=S)Nc1ccc(C)cc1C)C(Cl)(Cl)Cl (stereo unspecified),nt,1.4,-13.5,0.986,nt,1.14
O=C1/C(=C/c2ccc(N3CCOCC3)o2)SC(=Nc2ccccc2)N1CCc1c[nH]c2ccccc12,39.7,42.6*,12.0,0.574,0.6,0.88
Cc1ccc(NC(=O)CSc2nc3ccccc3c(=O)n2CCCN2CCCCC2)cc1C,-141.3,-12.6,-15.8,1.13,2.4*,1.16
COc1ccc(NC(=O)C2CCN(S(=O)(=O)c3ccc(C)cc3)CC2)cc1OC,8.2,-11.8,-22.9,1.12,0.9,1.23
C[C@H](OC(=O)N1CCN(C(c2ccccc2)c2ccccc2)CC1)[C@@H]1O[C@@]2(C)CCC[C@H]1O2,nt,3.3,-2.3,0.967,nt,1.02
CCN1C(=O)/C(=C2\C=Cc3ccccc3N2CC)SC1=S,25.3,30.2,41.2*,0.698,0.7,0.588
CCOc1ccc(C2NC(=O)NC(C)=C2C(=O)OCc2ccccc2)cc1 (stereo unspecified),nt,2.1,-1.8,0.979,nt,1.02
O=C(O)c1ccccc1N/C=C\[N+](=O)[O-],5.6,7.4,12.9,0.926,0.9,0.871
CCc1ccc(-c2nc(CN3CCC(C(=O)NCCN(CC)c4ccccc4)CC3)c(C)o2)cc1,-336.2,24.1,-100.7,0.759,4.4*,2.01*
COc1ccc(CCN2CC(C(=O)N(C)Cc3c(C)n[nH]c3C)CCC2=O)cc1 (stereo unspecified),nt,16.1,2.6,0.839,nt,0.974
SMILES,bIAP inhibitor,hIAP block,mIAP inh,hIAP activ,bIAP activator,mIAP act
N#C/C(=C\c1c(F)cccc1Cl)C(=O)NC1CC1,nt,-24.8,9.1,1.25,nt,0.909
FC(F)Sc1ccc(NC(=S)NCC2CCCCC2)cc1,nt,9.1,-228.4,0.909,0.3,3.28*
COC(=O)c1ccc(C(=O)NC2CCSc3ccccc32)cc1 (stereo unspecified),nt,3.3,7.8,0.967,nt,0.922
CCc1ccccc1NC(=O)Cn1nnc(C(=O)NCc2cccc(OC)c2)c1N,nt,13.2,-2.6,0.868,nt,1.03
O=C(c1ccc(Oc2cc(Cl)cc(Cl)c2)o1)N1CCCCC1,nt,3.5,-7.2,0.965,nt,1.07
C=CC[n+]1c(/C=C/c2ccc(OC(C)=O)c(OC)c2)ccc2ccccc21,nt,14.8,9.5,0.852,nt,0.905
Cc1ccc(SCc2nc3ccccc3n2CC(=O)Nc2c(C)cccc2C)cc1,-37.7,13.1,-75.3,0.869,1.4,1.75
COc1cc(/C=C2\SC(=S)N(NC(=O)c3cccnc3)C2=O)ccc1O,nt,30.2,35.3,0.698,nt,0.647
CC1CCCCN1c1ccc(N)cc1C(N)=O (stereo unspecified),-5.7,4.8,-3.4,0.952,1.1,1.03
CCn1nc(C)c(/C=N\NC(=O)c2ccc3c(c2)OCO3)c1C,4.1,-6.6,4.7,1.07,1,0.953
C=C1CCN([C@@H](CC(C)C)C(=O)NCc2ccc(Cl)cc2)S(=O)(=O)c2ccccc21,nt,11.7,45.6*,0.883,nt,0.544
S=C(NCc1ccccc1)NCc1cccc(CNC(=S)NCc2ccccc2)c1,6.3,6.4,-139.7,0.936,0.9,2.4*
CCOC(=O)c1ccc2c(c1)C1C=CCC1C(C(=O)O)N2 (stereo unspecified),18.3,-3.3,54.6*,1.03,0.8,0.454
Cc1ccc(CC(=O)Nc2ncc([N+](=O)[O-])s2)cc1,-9.0,12.0,7.9,0.88,1.1,0.921
Cc1ccc(S(=O)(=O)N2[C@@H](c3cccc(Cl)c3)C(C(=O)O)=CC[C@H]2c2cccc(Cl)c2)cc1,nt,8.9,42.0*,0.911,nt,0.58
CCOC(=O)c1sc2nccc(OC)c2c1N=CN(C)C,-1.4,-5.9,6.0,1.06,1,0.94
C[n+]1ccn(CC(=O)c2ccc(Br)cc2)c1,-3.7,-1.7,6.1,1.02,1,0.939
O=C(Nc1ccccc1)Nc1ccc(Br)c(Cl)c1,0.1,-28.8,-234.4,1.29,1,3.34*
Cc1cc(SCC(=O)N/N=C/c2ccc(O)c(O)c2)c(C)cc1Br,13.5,-14.8,15.7,1.15,0.9,0.843
Cc1ccccc1-c1cc(C(=O)NCc2cccc(Br)c2)n(CC2CC(c3cccnc3)=NO2)n1 (stereo unspecified),nt,-4.1,-100.0,1.04,nt,2*
NS(=O)(=O)c1ccc(N2N=C(c3ccccc3)CC2c2ccccc2)cc1 (stereo unspecified),12.3,-37.4,-105.4,1.37,0.9,2.05*
CC(C)n1c(NCc2nc3ccccc3n2C)nc2ccccc21,-66.8,5.5,-27.6,0.945,1.7,1.28

# Screening results as filed in PubChem.
